Test results published in ChEMBL document CHEMBL5653614, “Rescue of fragile X syndrome phenotypes in Fmr1 KO mice by the small-molecule PAK inhibitor FRAX486” (Proc Natl Acad Sci U S A, 2013).
Activity calls are given as the source filed them. No cut-off for these calls is given here.

Legend:
[1] = tested on: Mus musculus; assay: Protective activity in Fmr1 knockout FVB.129P2-Fmr1tm1Cgr/J mouse assessed as decrease in apical dendritic spine density in layer II/III pyramidal neurons segment 2 at 20 mg/kg, sc and measured after 8 hrs by Golgi-Cox technique analysis; assay type: functional, organism-based
In short: (§1)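 Adult male WT and Fmr1 KO FVB mice given 20 mg/kg s.c. or vehicle; brains collected 8 h later and Golgi stained. Apical dendrites of layer II/III pyramidal neurons in temporal cortex, originating 50–100 µm from the soma, were divided into ten 10-µm segments and spines counted. 40–60 neurons from 4–6 mice per group; one-way ANOVA.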

[2] = Toxicity in Fmr1 knockout FVB.129P2-Fmr1tm1Cgr/J mouse assessed as body weight change at 20 mg/kg,sc for 21 days; assay type: organism-based; conditions: in vivo, 504 h, time 21 day
[3] = Drug uptake in FVB.129P2 mouse brain at 20 mg/kg,sc for 5 days and measured after 24 hrs by LC-MS/MS analysis; assay type: ADME, organism-based; conditions: in vivo, 120 h, time 5 day
In short: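 Mice dosed s.c. at 20 mg/kg once daily for up to 5 d; plasma and forebrain sampled 24 h after the last injection. Brain homogenized in 2 volumes of cold PBS; levels measured by LC-MS/MS. n = 3–4, mean ± SEM.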

[4] = tested on: Mus musculus; assay: (§2) Anti-seizure activity against 124dB loud auditory stimulus induced Fmr1 knockout FVB.129P2-Fmr1tm1Cgr/J mouse model of audiogenic seizure assessed as decrease in sound-induced wild running at 20 mg/kg,sc for 5 days followed by audiogenic seizure induction after 8 hrs post-treatment by audiogenic seizure assay (Rvb=100%); assay type: functional; design: scale not given: the % may be the effect or the level left; conditions: time 5 day
In short: (§3)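 Adult male Fmr1 KO mice given 10 or 20 mg/kg s.c. daily for 5 d in 20% hydroxypropyl-β-cyclodextrin vehicle. AGS assay run 8 h after the final injection: 2 min acclimation in an acrylic chamber, then a 124 dB auditory stimulus. Incidence of wild running and seizure recorded; χ2 comparison with vehicle.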

[5] = tested on: Mus musculus; assay: Anti-seizure activity against 124dB loud auditory stimulus induced Fmr1 knockout FVB.129P2-Fmr1tm1Cgr/J mouse model of audiogenic seizure assessed as decrease in sound-induced seizure at 20 mg/kg,sc and measured after 5 days by audiogenic seizure assay (Rvb=100%); assay type: functional; design: scale not given: the % may be the effect or the level left; conditions: time 5 day
In short: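 Fmr1 KO mice received one s.c. dose of vehicle or 20 mg/kg in hydroxypropyl-β-cyclodextrin; the AGS assay (124 dB stimulus after 2 min acclimation) was run 5 d later. Seizure incidence recorded.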

[6] = tested on: Mus musculus; assay: as §2, with “seizure” for “wild running”, “10” for “20”, “(Rvb=96%)” for “(Rvb=100%)”; assay type: functional; design: scale not given: the % may be the effect or the level left; conditions: time 5 day; in short: as §3
[7] = tested on: Mus musculus; assay: Protective activity in FVB.129P2-Pde6b+ Tyr c-ch/AntJ wild type mouse assessed as decrease in distance travelled at 20 mg/kg, sc for 5 days and measured during 18 to 30 mins by open field assay; assay type: functional, organism-based; conditions: time 5.0 day
In short: (§4)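 Adult male WT and Fmr1 KO mice dosed s.c. at 20 mg/kg or vehicle for 5 d; tested 4–5.5 h after dosing. Single mouse in a novel open field for 30 min, tracked by infrared sensors in 1-min bins; bar-graph values averaged over minutes 18–30. Mice beyond 2 SD in total distance, or immobile for 5 consecutive minutes, were excluded.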

[8] = tested on: Mus musculus; assay: Anti-seizure activity against 124dB loud auditory stimulus induced Fmr1 knockout FVB.129P2-Fmr1tm1Cgr/J mouse model of audiogenic seizure assessed as decrease in sound-induced wild running at 30 mg/kg,sc for 8 hrs followed by audiogenic seizure induction by audiogenic seizure assay (Rvb=100%); assay type: functional; design: scale not given: the % may be the effect or the level left
In short: (§5)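 Adult male mice (10–17 wk). Single s.c. dose (0, 10, 20 or 30 mg/kg) in 20% (wt/vol) hydroxypropyl-β-cyclodextrin vehicle; AGS induced 8 h later. Mouse acclimated 2 min in a clear acrylic two-chamber box, then exposed to a 124 dB sound. Scored as percentage of animals showing each sequential phase (wild running, seizure, death by respiratory arrest); χ2 test against vehicle.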

[9] = tested on: Mus musculus; assay: as §2, with “seizure” for “wild running”, “(Rvb=96%)” for “(Rvb=100%)”; assay type: functional; design: scale not given: the % may be the effect or the level left; conditions: time 5 day; in short: as §3
[10] = tested on: Mus musculus; assay: Protective activity in Fmr1 knockout FVB.129P2-Fmr1tm1Cgr/J mouse assessed as decrease in apical dendritic spine density in layer II/III pyramidal neurons segment 9 at 20 mg/kg, sc and measured after 8 hrs by Golgi-Cox technique analysis; assay type: functional, organism-based; in short: as §1
[11] = Toxicity in FVB.129P2-Pde6b+ Tyr c-ch/AntJ wild type mouse assessed as body weight change at 20 mg/kg,sc for 21 days; assay type: organism-based; conditions: in vivo, 504 h, time 21 day
[12] = tested on: Mus musculus; assay: Anti-seizure activity against 124dB loud auditory stimulus induced Fmr1 knockout FVB.129P2-Fmr1tm1Cgr/J mouse model of audiogenic seizure assessed as decrease in sound-induced wild running at 20 mg/kg,sc for 8 hrs followed by audiogenic seizure induction by audiogenic seizure assay (Rvb=100%); assay type: functional; design: scale not given: the % may be the effect or the level left; in short: as §5
[13] = tested on: Mus musculus; assay: Anti-seizure activity against 124dB loud auditory stimulus induced Fmr1 knockout FVB.129P2-Fmr1tm1Cgr/J mouse model of audiogenic seizure assessed as decrease in sound-induced seizure at 30 mg/kg,sc for 8 hrs followed by audiogenic seizure induction by audiogenic seizure assay (Rvb=100%); assay type: functional; design: scale not given: the % may be the effect or the level left; in short: as §5
[14] = tested on: Mus musculus; assay: Protective activity in FVB.129P2-Pde6b+ Tyr c-ch/AntJ wild type mouse assessed as decrease in stereotypy count at 20 mg/kg, sc for 5 days by open field assay; assay type: functional, organism-based; conditions: time 5.0 day; in short: as §4
[15] = tested on: Mus musculus; assay: Protective activity in Fmr1 knockout FVB.129P2-Fmr1tm1Cgr/J mouse assessed as decrease in apical dendritic spine density in layer II/III pyramidal neurons segment 4 at 20 mg/kg, sc and measured after 8 hrs by Golgi-Cox technique analysis; assay type: functional, organism-based; in short: as §1
[16] = tested on: Mus musculus; assay: Anti-seizure activity against 124dB loud auditory stimulus induced Fmr1 knockout FVB.129P2-Fmr1tm1Cgr/J mouse model of audiogenic seizure assessed as decrease in sound-induced wild running at 10 mg/kg,sc for 8 hrs followed by audiogenic seizure induction by audiogenic seizure assay (Rvb=100%); assay type: functional; design: scale not given: the % may be the effect or the level left; in short: as §5
[17] = tested on: Mus musculus; assay: Protective activity in FVB.129P2-Pde6b+ Tyr c-ch/AntJ wild type mouse assessed as balance on accelerating rotarod at 20 mg/kg, sc and measured for 4 to 5.25 hrs by rotarod test; assay type: functional, organism-based; conditions: time 4-5.25 hrs
In short: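 Adult male WT and Fmr1 KO mice tested 4–5.5 h after s.c. 20 mg/kg or vehicle. Latency to fall or jump off the rotating cylinder recorded (max 3 min). Three trials per mouse, 30–40 min apart; per-mouse average latency compared.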

[18] = tested on: Mus musculus; assay: Protective activity in Fmr1 knockout FVB.129P2-Fmr1tm1Cgr/J mouse assessed as decrease in apical dendritic spine density in layer II/III pyramidal neurons segment 1 at 20 mg/kg, sc and measured after 8 hrs by Golgi-Cox technique analysis; assay type: functional, organism-based; in short: as §1
[19] = Tmax in FVB.129P2 mouse plasma at 20 mg/kg,sc by LC-MS/MS analysis; assay type: ADME, organism-based
In short: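 WT FVB.129P2 mice received a single s.c. injection of 20 mg/kg FRAX486 in 20% (wt/vol) hydroxypropyl-β-cyclodextrin. Blood was collected at time points from 15 min to 24 h, n = 2–3 per point. Plasma drug levels were quantified by LC-MS/MS and reported as mean ± SEM.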

- Drug uptake [3]: Active
- Tmax [19]: 15 min
SMILES: CCn1c(=O)c(-c2ccc(Cl)cc2Cl)cc2cnc(Nc3ccc(N4CCNCC4)c(F)c3)nc21
- Activity [1]: inactive
- Activity [2]: Non-Toxic
- Activity [4]: 54%
- Activity [5]: 100%
- Activity [6]: 50%
- Activity [7]: Active
- Activity [8]: 0%
- Activity [9]: 42%
- Activity [10]: inactive
- Activity [11]: Non-Toxic
- Activity [12]: 25%
- Activity [13]: 0%
- Activity [14]: Active
- Activity [15]: Active
- Activity [16]: 80%
- Activity [17]: inactive
- Activity [18]: inactive
